Assay outcomes from PubChem.
The list is not random: actives were taken first. Their share in the collection is about 1.5%.
CHRM4 agonist = CHRM4 agonism in calcium assay; P08173; CHO-K1 hM4/Gqi5, Fluo-8 calcium fluorescence; vehicle 0%, full acetylcholine response 100%; activation, % at 3 µM; 360,000 compounds, 0.14% hits; AID 624127;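 active means activation above the run mean over all test wells plus 3 SD, cut at about 32% in these data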;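 further: peak over basal fluorescence ratio per well then scaled between controls; 0% = DMSO wells and 100% = acetylcholine at EC100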
OXTR potentiator = human OXTR potentiation | P30559 | CHO-OTR cells, Fluo-8 calcium fluorescence, potentiator mode; 0% = oxytocin EC15, 100% = EC100 | 320,000 compounds, 0.061% hits | activation, % at 3 µM;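 active means activation above that plate's cutoff, the mean activation of tested compounds plus 3 SD, cut at about 6.6% in these data, passing the limit was not always enough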;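 further: 100% uses oxytocin at 75 nM as the full agonist control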
Target sequence (P30559 whole entry, looked up): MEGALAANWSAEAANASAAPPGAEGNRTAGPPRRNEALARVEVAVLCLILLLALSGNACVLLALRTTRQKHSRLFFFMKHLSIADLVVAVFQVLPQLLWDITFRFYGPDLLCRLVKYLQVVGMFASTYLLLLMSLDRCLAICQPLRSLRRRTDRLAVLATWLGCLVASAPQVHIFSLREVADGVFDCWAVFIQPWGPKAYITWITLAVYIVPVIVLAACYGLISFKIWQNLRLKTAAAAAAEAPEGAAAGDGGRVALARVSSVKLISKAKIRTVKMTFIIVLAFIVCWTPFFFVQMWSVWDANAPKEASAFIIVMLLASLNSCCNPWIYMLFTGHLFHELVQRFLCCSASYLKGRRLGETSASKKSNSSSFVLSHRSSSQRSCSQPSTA
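Material: CHO-OTR cells, human receptor; compound dosing: single dose, 3.0 µM nominal final compound concentration; schedule: 6 min compound pre-incubation at room temperature, 100 s kinetic read; measured by: kinetic Fluo-8 calcium fluorescence; read-out basis: % activation vs EC15 and EC100 oxytocin; controls: EC15 oxytocin alone as 0%, 75 nM oxytocin as 100%; replicates: singlicate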
CHRM4 antagonist = antagonists of human muscarinic M4 receptor (CHRM4); P08173; CHO-hM4 cells, ACh EC80, Fluo-8 calcium fluorescence; inhibition, % at 3 µM; 360,000 compounds, 0.73% hits;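 active means inhibition above its plate's cutoff, the mean inhibition of sample wells plus 3 SD, cut at about 27% in these data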;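 further: 0% = acetylcholine EC80 with DMSO and 100% = DMSO without agonist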
M4 PAM = positive allosteric modulators of human muscarinic M4 receptor; P08173; CHO-K1 hM4/Gqi5, Fluo-8 calcium fluorescence, ACh EC20; 0% = ACh EC20, 100% = maximal ACh; activation, % at 3 µM; 360,000 compounds, 0.4% hits; AID 624126;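 active means activation above its plate's cutoff, the mean activation of sample wells plus 3 SD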
V1R ag counter = counter-screen for oxytocin receptor agonists: human V1a receptor agonists. CHO-V1R cells, Fluo-8 calcium fluorescence, agonist mode; 0% DMSO, 100% 3 nM vasopressin. activation, % at 3 µM. 320,000 compounds, 0.25% hits;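 active means activation above the mean activation of all tested compounds plus 3 SD, per screening run, cut at about 20% in these data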;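 further: signal is peak over basal fluorescence ratio across a 100 second FLIPR read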
OXTR ag = human OXTR agonism; P30559; CHO-OTR cells, Fluo-8 calcium fluorescence; normalized: DMSO 0%, oxytocin 100%; activation, % at 3 µM; 320,000 compounds, 0.32% hits;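 active means activation above the mean of all tested compounds plus 3 SD, cutoff set per screening run, cut at about 20% in these data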;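 further: peak over basal fluorescence ratio from a 100 s FLIPR kinetic read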
* marks the source's active call; other numbers are inactive results; . = no result shown.

SMILES	CHRM4 agonist	OXTR potentiator	CHRM4 antagonist	M4 PAM	V1R ag counter	OXTR ag
COC(=O)[C@@H]1C[C@@]2(O)[C@H](O)[C@H](O)[C@H](O)C[C@H]2N1Cc1cc(F)ccc1F	2	5	-2	28*	2	0
CCOC(=O)N1CCN(CC(=O)N2c3ccccc3Sc3ccccc32)CC1	4	-12	-16	2	10	9
O=C(NC(Sc1ccc(Cl)cc1)C(=O)O)c1ccccc1 (stereo unspecified)	1	.	-9	4	.	.
Clc1ccc(-c2csc(-c3cccnc3)n2)s1	-2	-3	-6	-15	0	-3
CCN(C(=O)CSc1nc2ccccc2c(=O)n1Cc1ccc(C)cc1)C1CCS(=O)(=O)C1 (stereo unspecified)	0	1	-1	1	-1	1
CCOC(=O)c1sc(=S)n(-c2ccccc2)c1C	6	6	2	-6	-2	-1
COc1cccc(NC(=O)CSCC(=O)Nc2ccccc2)c1	1	-14	-3	-4	1	-1
N=C1/C(=C\c2coc3ccccc3c2=O)C(=O)N=C2SC=CN12	107*	-10	38*	-43	84*	116*
CN(C)CC/C=C1/c2cc(F)ccc2Sc2ccc(Cl)cc21	4	-5	96*	-16	5	7
O=C(CN1CCCCCC1)N1c2ccccc2Sc2ccccc21	-1	-19	94*	-22	0	0
CC(=O)Nc1ccc(NC(=O)CSc2nnc(NC(=O)C3CC(=O)N(c4ccc(F)cc4)C3)s2)cc1 (stereo unspecified)	1	-4	11	-1	-1	0
COc1ccc(CN(C)C(=O)c2cc(-c3ccc(OC)c(OC)c3)nc3ccccc23)c(OC)c1	13	.	27*	-11	.	.
C=C(C)COc1ccc(-c2[nH]ncc2Oc2ccc(OC)cc2)c(O)c1	-1	-5	41*	-32	5	0
CCOC(=O)C1CCN(C(=O)c2cc(S(=O)(=O)N3CCOCC3)ccc2C)CC1	1	-2	0	1	0	-1
CC[n+]1c(/C=C/N(C)c2ccccc2)oc2ccc(Cl)cc21	1	2	-4	-1	6	1
O=C(COC(=O)c1cc([N+](=O)[O-])ccc1NCCO)Nc1ccc2c(c1)OCO2	4	-11	-3	-5	0	1
COc1ccc(-c2cn3cc(C(F)(F)F)cc(Cl)c3n2)cc1	0	11*	3	-1	-1	-2
O=C(Nc1cccc(NC(=O)c2ccc(-c3ccc(Br)cc3)o2)c1)c1ccco1	12	-2	32*	-22	1	0
O=S(=O)(Nc1ccccc1)c1ccc(Oc2ncc(C(F)(F)F)cc2Cl)cc1	5	-25	11	-6	22*	30*
CC(=O)c1cccc(NC(=O)/C(=C\c2cccnc2)NC(=O)c2ccccc2)c1	0	-6	29*	-12	1	0
CCOC(=O)C1CCN(Cc2cc(Cl)c3ccccc3c2O)CC1	1	-12	29*	-4	0	0
O=C1CC(SC(=NCc2ccc3c(c2)OCO3)Nc2ccccc2)C(=O)N1c1ccccc1 (stereo unspecified)	1	-6	-19	24*	2	1
COc1ccc(/C=C/C(=O)N2c3ccccc3Sc3ccc(C(F)(F)F)cc32)cc1	0	-15	-7	-2	1	-1
CCCN(CCC)C(=O)CC(c1ccccc1)c1ccc(C)cc1O (stereo unspecified)	-1	-4	3	-4	-1	-2
COc1cccc(Nc2nc(C(N)Cc3ccc(Cl)cc3)cs2)n1 (stereo unspecified)	47*	.	26	1	.	.
SMILES	CHRM4 agonist	OXTR potentiator	CHRM4 antagonist	M4 PAM	V1R ag counter	OXTR ag
CCn1c(=O)c2c(nc(SCC(=O)N3CCCC(C)C3)n2C)n(C)c1=O (stereo unspecified)	2	-3	-2	2	1	1
Cc1cc(Br)ccc1NC(=O)CNC(=O)CN1C(=O)NC2(CCCCCC2)C1=O	2	-2	-1	-1	-1	0
Cc1noc(C)c1S(=O)(=O)NCCCN1CCN(Cc2ccccc2)CC1	.	-12	.	.	1	1
Cc1ccc(S(=O)(=O)NCCC(=O)NCc2ccco2)cc1	0	-6	2	-3	0	0
COc1ccc(NC(=O)CN(C)C(=O)CNC(=O)c2cccs2)cc1	0	-6	0	-6	1	0
Cc1ccccc1NC(=O)C1(C)Cc2ccccc2C(=O)O1 (stereo unspecified)	1	-17	1	-2	1	1
O=C1CCN(Cc2ccccc2)C(=O)N1	1	.	-4	12	.	.
CCc1cccc(NC(=O)C2CCN(c3ncnc4sc(C)c(C)c34)CC2)c1	10	-9	12	20	1	-1
Cc1cccc(NCC(=O)N/N=C\c2c[nH]c3ccccc23)c1	4	-10	28*	-11	2	6
CCn1c(SCC(=O)c2cc(OC)ccc2OC)nnc1C(C)C	1	-8	-12	19*	-1	-1
CCCCNc1c(-c2ccc(OC)c(Sc3ccc(OC)cc3)c2)nc2ccccn12	17	-10	39*	-8	2	-1
COc1ccc(NC(=O)Cn2c([N+](=O)[O-])cnc2C)c(OC)c1	1	.	-7	-4	.	.
NC(=O)c1c(/N=C/c2cccnc2)sc2c1CCCC2	1	-5	-21	1	0	-1
COc1cc(C=C2C(=O)C=CC2=O)ccc1O	0	.	31*	-4	.	.
O=C(Cc1cccc2c(=O)cc(-c3ccccc3)oc12)OCCN1CCOCC1	11	.	-6	5	.	.
CCOc1ccc(CCNC(=O)c2cc(C)on2)cc1OCC	2	-4	-15	21*	1	0
CC(C)C[C@@H]1Cc2[nH]c(=S)[nH]c(=O)c2[C@H](C)O1	1	.	-3	6	.	.
COc1ccc(CCC(=O)NC2CCCc3ccccc32)cc1OC (stereo unspecified)	2	-5	2	-1	0	1
Cc1cc(C)n(C(=O)Cn2nc([N+](=O)[O-])c(Br)c2C)n1	1	-11	12	-1	-1	0
CCOC(=O)c1ccc(S(=O)(=O)NNc2ccc(C(F)(F)F)cn2)cc1	2	-8	-5	4	5	4
CC(C)Cc1ccc(C(C)C(=O)Nc2cccnc2)cc1 (stereo unspecified)	27	-26	13	-19	43*	46*
CCOc1ccc2oc(C(=O)OCC(=O)NC3CCCC3)c(C)c2c1	4	-7	-3	-1	2	0
